A selection: hits, their analogues and other compounds. The true share with any hit is near 3.8%.
DENV2 CPE – protects cells from dengue virus 2 cytopathic effect | DENV2-infected cells, cytopathic effect rescue, plate reader | CPE inhibition, % at 9.99 µM | 1.7% of 350,000 active; in the data active = CPE inhibition above about 20%, passing the limit was not always enough; inconclusive = no clear call, values can overlap the other calls; tested in BHK-21 cells;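 also: 0% = median of neutral control wells and 100% = median of positive control wells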
FN deposition inh – fibronectin deposition inhibition | AH1F fibroblasts, Alexa488-fibronectin deposition fluorescence, overnight | inhibition, % at 12.6 µM | 0.086% of 350,000 active;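 active = mean inhibition across replicates of 30% or more, regardless of how many single replicates reach that level; inconclusive = mean under 30% yet at least half of replicates reach 30%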;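 also: positive control wells lacked labelled fibronectin entirely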
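Test system: AH1F fibroblast monolayer depositing Alexa488-labelled fibronectin into matrix. Input: 10000 cells per well. Technique: fluorescence, ex 485 nm, em 525 nm. Buffer or medium: DMEM plus 2% serum, read in PBS. Timing: 1 h cell adhesion before compound, then overnight fibronectin incubation. Compound: single dose, pinned. Read-out basis: inhibition from reduced deposited-fibronectin fluorescence.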
SIRT5 inh – inhibitors of human sirtuin-5 desuccinylase; Purified SirT5, succinyl-peptide AMC, trypsin-coupled fluorescence; 1.1% of 330,000 active; Q9NXA8; inhibition, % at 15 µM; in the data active = inhibition above about 15%; inconclusive = no clear call, values can overlap the other calls
Target sequence (Q9NXA8 whole entry, looked up): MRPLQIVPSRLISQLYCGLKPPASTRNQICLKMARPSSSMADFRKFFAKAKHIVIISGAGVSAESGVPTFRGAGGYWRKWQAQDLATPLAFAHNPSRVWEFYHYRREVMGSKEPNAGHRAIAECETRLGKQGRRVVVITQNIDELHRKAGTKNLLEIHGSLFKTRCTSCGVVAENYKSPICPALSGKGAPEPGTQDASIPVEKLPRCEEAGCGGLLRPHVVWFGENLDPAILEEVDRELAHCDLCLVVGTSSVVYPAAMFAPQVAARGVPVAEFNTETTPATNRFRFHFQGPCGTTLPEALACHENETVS
ARNT-TACC3 inh – disrupts binding between human ARNT and TACC3 | Q9Y6A5 | AlphaScreen His-ARNT PAS-B/GST-TACC3 binding, luminescence; TACC3 fragment carries E629A point mutation | inhibition, % at 9.99 µM | 0.66% of 390,000 active;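 active = mean inhibition of replicates at least 50% and at least half of replicates each reaching 50%; inconclusive = half or more replicates reach 50% but mean below 50%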;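 also: 0% = complete ARNT plus TACC3 wells and 100% = ARNT alone without TACC3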
Xi reactivation – reactivates the inactive X chromosome in mouse fibroblasts | 0.055% of 360,000 active | AID 743238 | activation, % at 7.58 µM | XiGFP mouse fibroblasts, % GFP-positive cells imaging, 3 d; cells co-treated with 5-aza-dC sensitizer; scaled so ellipticine positive control = 100%;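 active = mean normalized replicate activation at least 10% and every replicate at or above 10%; inconclusive = only one of the two criteria met; inactive = mean below 10% and not all replicates reach 10%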;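 also: 0% = median of on-plate neutral control wells and 100% = ellipticine 6 µM median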
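Assay system: SV40-immortalized XiGFP fibroblast cells, line 68-5-11; buffer or medium: DMEM plus 5-aza-dC sensitizer; compound: one concentration, pinned; timing: compounds 3 days, fix/stain 15 min at room temperature; benchmarks: positive control ellipticine, 6 µM final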
FGF22 binding – shifts melting point of recombinant human FGF22 | activity (Tm shift, normalised), % at 9.99 µM | recombinant FGF22 thermal shift, SYPRO orange fluorescence; percent of sucrose octasulfate shift, DMSO zero | Q9HCT0 | 1.5% of 340,000 active;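 active = mean Tm shift, scaled 0 neutral to 100 positive control, at about 1.3% or above, every replicate too, limit read from the data; inconclusive = no clear call, values can overlap the other calls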
Target sequence (Q9HCT0 whole entry, looked up): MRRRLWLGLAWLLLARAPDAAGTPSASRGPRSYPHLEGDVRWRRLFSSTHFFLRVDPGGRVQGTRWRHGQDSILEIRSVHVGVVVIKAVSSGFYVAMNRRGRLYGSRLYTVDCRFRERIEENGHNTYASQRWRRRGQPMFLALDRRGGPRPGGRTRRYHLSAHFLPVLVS
AlphaScreen ctr – counter-screen for ARNT/TACC3 inhibitors: AlphaScreen artifacts; shares compounds with ARNT-TACC3 inh; His-ARNT PASB-GST AlphaScreen artifact counter-screen, luminescence; AC50, µM (series often up to 68 µM), for the others: top-dose activity change, negative = signal decrease; 50% of 1,200 active;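 active = every separate test run was called active for a drop in luminescence, with AC50 within twice the top valid dose, actives reach about 71 µM in these data; inconclusive = the separate test runs disagree in their calls; inactive = all runs inactive, including signal change in the wrong direction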
Numbers without * were called inactive.

C[C@@H]1CN([C@@H](C)CO)C(=O)c2cc(C#CCN(C)C)cnc2O[C@H]1CN(C)C(=O)c1cccc(F)c1 was read as DENV2 CPE 13, FN deposition inh -13, SIRT5 inh -4, ARNT-TACC3 inh -4, Xi reactivation -1 and FGF22 binding 0.
CO[C@@H]1CN(C)C(=O)c2cc(NC(C)=O)ccc2OC[C@@H](C)N(C(=O)c2cnccn2)C[C@H]1C was read as DENV2 CPE 3, FN deposition inh 1, SIRT5 inh -6, ARNT-TACC3 inh 6, Xi reactivation 0 and FGF22 binding 0.
`CCOC1=C2CN(S(=O)(=O)c3ccc(C)cc3)[C@H](c3ccccc3)C[C@H]2[C@H]2C(=O)N(c3ccccc3)C(=O)[C@H]2C1` gave DENV2 CPE 49*, SIRT5 inh -1, Xi reactivation 0 and FGF22 binding 0.
NC1=CC(=O)C(=O)c2ccccc21 was read as DENV2 CPE 13, FN deposition inh -5, SIRT5 inh -5, ARNT-TACC3 inh 18*, Xi reactivation 0 and FGF22 binding 0.
For CS(=O)(=O)c1ccccc1-c1nnc(NC(=O)c2ccc3ncsc3c2)o1 the results were DENV2 CPE inconclusive, SIRT5 inh 2, ARNT-TACC3 inh 50*, Xi reactivation 0, FGF22 binding 0 and AlphaScreen ctr -38%.
`O=C(Nc1nc(-c2ccc(Cl)cc2Cl)cs1)c1ccc(OCC2CCCO2)cc1` (centres undefined) gave DENV2 CPE -1, FN deposition inh 7, SIRT5 inh 112*, ARNT-TACC3 inh 0, Xi reactivation 1 and FGF22 binding 0.
C[C@@H]1CN([C@H](C)CO)C(=O)c2cc(NC(=O)C3CC3)ccc2O[C@@H]1CN(C)S(=O)(=O)c1ccc(Cl)cc1 was read as DENV2 CPE 3, FN deposition inh 1, SIRT5 inh -7, ARNT-TACC3 inh -4, Xi reactivation 0 and FGF22 binding 0.
CCOc1ccc(N2CC(O)=C(c3nc4ccccc4c(=O)[nH]3)C2=N)cc1 was read as DENV2 CPE 3, FN deposition inh -12, ARNT-TACC3 inh -4, Xi reactivation 0 and FGF22 binding 1.
Screening Cc1ccc(S(=O)(=O)N(C)C[C@H]2Oc3cc(C#Cc4ccncc4)ccc3S(=O)(=O)N([C@H](C)CO)C[C@H]2C)cc1 returned DENV2 CPE -2, FN deposition inh 11, SIRT5 inh 15, ARNT-TACC3 inh 1, Xi reactivation -1 and FGF22 binding 0.
CC(C)NC(=O)Nc1ccc2c(c1)CC(=O)N([C@H](C)CO)C[C@@H](C)[C@@H](CN(C)Cc1ccc(Oc3ccccc3)cc1)O2 was read as DENV2 CPE -20, SIRT5 inh 5, ARNT-TACC3 inh active, Xi reactivation 0, FGF22 binding 0 and AlphaScreen ctr 71µM*.
CCCCn1c(N)c(N(CC(C)C)C(=O)CSCc2cccc(C)c2)c(=O)[nH]c1=O was read as DENV2 CPE 3, FN deposition inh 3, SIRT5 inh 1, ARNT-TACC3 inh -6, Xi reactivation 0 and FGF22 binding 0.
Screening O=C(NCc1cccnc1)c1ccc(Cl)c(S(=O)(=O)N2CCCCCC2)c1 returned DENV2 CPE 0, FN deposition inh 2, SIRT5 inh -2, ARNT-TACC3 inh -6, Xi reactivation 0 and FGF22 binding 0.
CO[C@@H]1CN(C)C(=O)c2ccc(NC(=O)c3ccccn3)cc2OC[C@@H](C)N(Cc2ccccn2)C[C@H]1C was read as ARNT-TACC3 inh 95* and AlphaScreen ctr 20µM*.
For CCOC(=O)Cc1nnc(NC(=O)c2ncn[nH]2)s1 the results were FN deposition inh 13, ARNT-TACC3 inh 69* and AlphaScreen ctr -8%.
